Bioassay records from PubChem.
STEP block = STEP phosphatase inhibitors, primary screen, biochemical, fluorescence intensity, uHTS; Tyrosine-protein phosphatase non-receptor type 5 (Homo sapiens), P54829; recombinant STEP, OMFP fluorogenic substrate; inhibition, % at 20 µM; 360,000 tested, 0.25% active; AID 588621, 2011;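 active means inhibition at 20 µM, scaled per plate between control wells, above about 37%, limit read from the data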;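 further: 0% = DMSO with enzyme and substrate and 100% = substrate only without enzyme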
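Material: STEP (striatal-enriched tyrosine phosphatase) enzyme, cell-free | Medium: 50 mM Bis-Tris pH 6.0 with 2.5 mM DTT and 0.005% Tween 20 | Read-out: Percent inhibition scaled to no-enzyme and uninhibited-enzyme controls, plate-pattern corrected | Signal: Fluorescence read at 480 nm ex / 540 nm em | Times: 20 min reaction, room temperature, in the dark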
SUMO1 PPI mod = modulators of SUMO1 protein-protein interactions, primary screen, biochemical, uHTS; inhibition, % at 20 µM; 360,000 tested, 0.33% active; SUMO1 binding to a labelled peptide, TR-FRET, 1 h; in the data active means inhibition above about 37%
Target sequence (P63165 whole entry, looked up): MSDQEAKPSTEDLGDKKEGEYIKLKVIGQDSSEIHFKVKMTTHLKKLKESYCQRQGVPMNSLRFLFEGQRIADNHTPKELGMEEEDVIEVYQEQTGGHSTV
LMPTP inh = LMPTP phosphatase inhibitors, primary screen, biochemical, fluorescence intensity, uHTS. Low molecular weight phosphotyrosine protein phosphatase (Homo sapiens), P24666. recombinant LMPTP-A, OMFP fluorogenic substrate. inhibition, % at 20 µM. 360,000 tested, 0.22% active;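 active means compounds that cut the enzyme signal by at least half of the control window in the single-dose screen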;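 further: plate controls were DMSO wells with enzyme plus substrate for no effect and substrate without enzyme for full effect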
Target sequence (P24666 whole entry, looked up): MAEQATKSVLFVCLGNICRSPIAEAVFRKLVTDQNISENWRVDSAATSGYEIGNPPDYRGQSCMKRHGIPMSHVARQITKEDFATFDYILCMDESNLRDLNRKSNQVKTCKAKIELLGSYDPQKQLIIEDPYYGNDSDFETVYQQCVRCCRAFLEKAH
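Test system: LMPTP-A, protein tyrosine phosphatase of low molecular weight; Input: 0.625 nM enzyme; Incubation: 50 min dark incubation at room temperature; Signal: endpoint fluorescence intensity from OMFP dephosphorylation; Read-out basis: % inhibition versus control wells.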
Scp-1 inhibitor = Scp-1 phosphatase inhibitors, primary screen, biochemical, colorimetric, uHTS | Carboxy-terminal domain RNA polymerase II polypeptide A small phosphatase 1 (Homo … | Recombinant Scp1, phosphopeptide, malachite green phosphate absorbance | inhibition, % at 20 µM | 340,000 tested, 0.88% active | AID 493091, 2011;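 active means inhibition above about 50% at 20 µM, limit read from the data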;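 further: plate controls were DMSO wells with enzyme for no effect and wells lacking enzyme for full effect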
Target sequence (Q9GZU7 76-261 limits assumed): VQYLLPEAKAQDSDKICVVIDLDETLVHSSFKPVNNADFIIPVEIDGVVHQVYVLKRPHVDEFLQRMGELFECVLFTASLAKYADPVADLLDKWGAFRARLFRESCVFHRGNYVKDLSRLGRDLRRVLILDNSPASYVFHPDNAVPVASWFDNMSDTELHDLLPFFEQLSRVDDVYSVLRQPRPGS
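System: truncated SCP-1 phosphatase (76-261aa); medium: Tris acetate buffer pH 5.5 with MgCl2 and Tween-20; incubation: 45 min room-temperature reaction, 5 min colour, 30 min stabiliser; compound: single 20 µM dose, 1% DMSO; reagent: Phosphorylated 17-residue peptide substrate; read-out: % inhibition at 20 µM; technique: colorimetric free-phosphate detection, absorbance 630 nm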
DNMT1 inh = human DNMT1 methyltransferase inhibitors, primary screen, biochemical, molecular beacon, fluorescence, HinP1I cleavage, uHTS; AID 588458, 2011; 360,000 tested, 0.83% active; DNA (cytosine-5)-methyltransferase 1 (Homo sapiens), P26358; inhibition (reported as % activation of signal), % at 10 µM; in the data active means inhibition above about 50%
DNMT1 interf DR = spectral interference with molecular beacon fluorescence, dose response, artefact control for DNMT1 inhibitor project, biochemical, fluorescent molecular beacon. shares compounds with DNMT1 inh. spectral interference counter-screen. IC50, µM. 200 tested, under 10 active. AID 602382, 2012; call rule not given here
DNMT1 inh conf = DNMT1 methyltransferase inhibitor retest, confirmation, biochemical, molecular beacon, fluorescence, single concentration; 2,300 tested, 8% active; inhibition, % at 10 µM; DNMT1 molecular beacon HinP1I cleavage; shares compounds with DNMT1 inh;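 active means average inhibition of at least 30% in the single-concentration confirmation test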
DNMT1 interf = beacon fluorescence artifact counter-screen | activation (fluorescence interference), % at 10 µM | shares compounds with DNMT1 inh | DNMT1 molecular beacon spectral interference counterscreen, fluorescence 485/520 | 2,300 tested, 1% active | AID 602387;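 active means activation of at least 30% at 10 µM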;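 further: DNMT1 catalytic domain with a HinP1I cleavage step and a FAM/dabcyl DNA beacon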
An asterisk follows results filed as active. Hits are enriched below; roughly 1.7% of the tested compounds scored in any of these assays.

Screening Cc1ccc(-c2ccc(/C=N\NC(=O)c3cc4c(ccc5ccccc54)o3)o2)cc1[N+](=O)[O-] returned STEP block 3.6, SUMO1 PPI mod -4.2, LMPTP inh 4.0, Scp-1 inhibitor -6.9, DNMT1 inh 71.9*, DNMT1 inh conf 1.9 and DNMT1 interf -1.7.
For CCOc1ccc2nc(N3C(=O)C(O)=C(C(=O)c4ccco4)C3c3ccco3)sc2c1 (stereo not drawn) the results were STEP block 7.0, SUMO1 PPI mod -4.6, LMPTP inh 10.8, Scp-1 inhibitor 10.4 and DNMT1 inh 36.4.
Screening COc1ccc(CN2C(=O)CSCC2(C)C(=O)Nc2c(C)cccc2C)cc1 (stereo not drawn) returned SUMO1 PPI mod 4.3 and LMPTP inh -0.3.
For Cc1ccc(NC(=O)c2ccc(Cl)cc2Cl)cc1O the results were STEP block -1.7, SUMO1 PPI mod 0.5, LMPTP inh 1.5, Scp-1 inhibitor -7.4 and DNMT1 inh -0.6.
Screening COc1ccc(NC(=S)NCc2cccnc2)cc1 returned STEP block -0.4, SUMO1 PPI mod 2.9, LMPTP inh -1.0, Scp-1 inhibitor 3.2, DNMT1 inh 89.0*, DNMT1 inh conf 2.6 and DNMT1 interf 3.3.
CC(C)(C)NC(=O)C(c1ccnc2ccccc12)n1c(=O)c(-c2cc3ccccc3[nH]2)nc2ccccc21 (stereo not drawn) was read as SUMO1 PPI mod -6.5 and LMPTP inh 6.3.
CO[C@H]1CN(C)C(=O)c2ccc(NC(=O)c3ccc4c(c3)OCO4)cc2OC[C@H](C)N(CC2CC2)C[C@@H]1C was read as SUMO1 PPI mod 2.3 and LMPTP inh -1.5.
For COc1ccc(/C=C/C(=O)C(C)(C)C)cc1OC the results were STEP block -0.3, SUMO1 PPI mod -12.4, LMPTP inh -0.7, Scp-1 inhibitor -7.7, DNMT1 inh 50.4*, DNMT1 inh conf 3.9 and DNMT1 interf 4.1.
CCOc1ncccc1C(=O)OCC(=O)NC(=O)c1ccccc1 was read as STEP block 1.8, SUMO1 PPI mod 5.2, LMPTP inh -1.6, Scp-1 inhibitor -1.4 and DNMT1 inh 3.2.
O=C(CN(Cc1ccc(Br)cc1)S(=O)(=O)c1ccccc1)NCc1ccccn1 was read as STEP block -0.8, SUMO1 PPI mod -3.5, LMPTP inh -0.5, Scp-1 inhibitor 3.8, DNMT1 inh 86.8*, DNMT1 inh conf 4.5 and DNMT1 interf 5.0.
For CCn1c2ccccc2c2cc(CN3CCN(S(=O)(=O)Cc4ccccc4)CC3)ccc21 the results were STEP block 4.3, SUMO1 PPI mod -2.8, LMPTP inh 7.1, Scp-1 inhibitor 2.4, DNMT1 inh 60.4*, DNMT1 inh conf 1.1 and DNMT1 interf 3.4.
For O=C(Nc1ccc(C(=O)O)cc1)Nc1ccc([N+](=O)[O-])cc1 the results were STEP block -2.5, SUMO1 PPI mod -25.0, LMPTP inh 0.1, Scp-1 inhibitor -16.1 and DNMT1 inh -0.1.
O=C(c1cc(=O)c2ccccc2o1)N1CCCc2ccccc21 was read as STEP block -1.6, SUMO1 PPI mod -2.6, LMPTP inh 0.3, Scp-1 inhibitor -6.7, DNMT1 inh 84.2*, DNMT1 inh conf 4.3 and DNMT1 interf 4.9.
`COc1ccc(-c2c(-c3cc(OC)cc(OC)c3)n(C)c3ccc(-c4cnc(N)nc4)cc23)cc1` gave STEP block -0.2, SUMO1 PPI mod -1.2, LMPTP inh -1.0, Scp-1 inhibitor 4.4, DNMT1 inh 54.2*, DNMT1 inh conf -0.1 and DNMT1 interf -2.0.
Screening Cc1ccc(-c2nn(-c3ccccc3)cc2C=C2SC(=S)N(CCS(=O)(=O)O)C2=O)cc1 returned STEP block 5.0, SUMO1 PPI mod 72.2*, LMPTP inh 82.3*, DNMT1 inh 76.1*, DNMT1 interf DR >99, DNMT1 inh conf 107.2* and DNMT1 interf -13.8.
Screening Clc1ccc(N(CC2CO2)CC2CO2)cc1 (stereo not drawn) returned STEP block 0.6, SUMO1 PPI mod -1.5, LMPTP inh -2.3, Scp-1 inhibitor -4.7 and DNMT1 inh -43.8.
For Cc1ccc(N=Nc2c(N)nn3c(N)c(C#N)c(C)nc23)cc1 the results were STEP block 11.7, SUMO1 PPI mod -23.6, LMPTP inh 9.0, Scp-1 inhibitor 3.3, DNMT1 inh 78.8*, DNMT1 inh conf 12.9 and DNMT1 interf 4.5.
O=C(O)CCCCCN1C(=O)/C(=C\c2cn(-c3ccccc3)nc2-c2cccs2)SC1=S was read as STEP block 1.9, SUMO1 PPI mod 114.4*, LMPTP inh 5.0, Scp-1 inhibitor 66.0*, DNMT1 inh 84.8*, DNMT1 interf DR 60.1*, DNMT1 inh conf 44.0* and DNMT1 interf -5.4.
For Cc1noc(C)c1NC(=O)N(C)C[C@H]1Oc2ccc(NS(=O)(=O)c3c(C)noc3C)cc2C(=O)N([C@H](C)CO)C[C@@H]1C the results were STEP block 1.4, SUMO1 PPI mod -3.2, LMPTP inh -1.4, Scp-1 inhibitor 38.9 and DNMT1 inh 0.9.
O=C(COC(=O)c1ccc(NS(=O)(=O)c2cccs2)cc1)NCc1ccco1 was read as STEP block 29.9, SUMO1 PPI mod 39.8*, LMPTP inh 49.6, Scp-1 inhibitor 91.9*, DNMT1 inh 92.5*, DNMT1 interf DR >99, DNMT1 inh conf 70.9* and DNMT1 interf 3.3.
`CCCCCCCCc1nnc(NC(=O)c2ccco2)s1` gave STEP block 3.4, SUMO1 PPI mod 0.5, LMPTP inh 3.8, Scp-1 inhibitor 22.3, DNMT1 inh 112.7*, DNMT1 interf DR >99, DNMT1 inh conf 58.7* and DNMT1 interf 3.5.
